# Shown are actives, neighbours in structure and some others; about 3.9% of the full set was active somewhere.
# HSF1 activator: HSF-1 activators, primary screen, NIH3T3-HGL cells, MG132 stress, luminescence, single point | hit rate 1.7% among 300,000 | activation, % at 9 µM | NIH3T3-HGL HSF-1 luciferase reporter, 8 h; 100% = twice DMSO control signal;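 active = mean replicate activation of at least 50% with a set share of replicates each reaching 50%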;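 note: 0% = median of the neutral control wells and 100% = twice that signal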
# HCV core dimer: inhibitors of HCV core protein dimerization, primary screen, biochemical, TR-FRET, high-throughput; AID 1899, 2009; inhibition, % at 5 µM; hit rate 0.33% among 300,000; TR-FRET GST/Flag-core106 dimerization, 1536-well;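 active = inhibition above the mean of all tested compounds plus 3 SD, set per screening campaign, cut at about 45% in these data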
#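 Material: Tagged HCV core106 pair (GST and Flag) | Amount: GST-core106 13.5 nM, Flag-core106 17 nM | Medium: KF-containing HEPES buffer, pH 7.45, DTT, CHAPS, BSA | Reagent: Eu donor and XL665 acceptor anti-tag antibodies | Schedule: 4 h at 22.5 °C | Technique: Time-resolved FRET, ex 340 nm, em 617 and 671 nm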
# NS3 helicase inh: inhibitors of HCV NS3 helicase, primary screen, biochemical, Cy5 molecular beacon fluorescence. Hepatitis C virus NS3 helicase. NS3 helicase DNA unwinding. inhibition, % at 10.9 µM. hit rate 0.56% among 290,000. AID 1800, 2009;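 active = inhibition above the mean of all tested compounds plus 3 SD, set per campaign, cut at about 35% in these data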;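 note: 0% = DMSO wells and 100% = thioflavine S control wells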
#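 Assay system: hepatitis C virus NS3 helicase domain fragment enzyme. Also added: annealed dual-labelled DNA beacon duplex, ATP-started. Timing: 1 h reaction at 25 °C, ATP-initiated. Technique: Cy5 fluorescence at 0 and 60 min, beacon hairpin quenching. Evaluation: % inhibition of unwinding. Replication: one well per compound.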
# FID counter: compounds displacing fluorescent DNA intercalator, primary screen, artefact control for HCV NS3 helicase inhibitor project, biochemical, FID fluorescence | DNA fluorescent intercalator displacement | inhibition, % at 7.9 µM | hit rate 0.17% among 290,000 | AID 1845, 2009; in the data active = inhibition above about 37%;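 note: 0% = vehicle and 100% = reference compound; higher means more ethidium bromide displaced from hairpin DNA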
# HSP90 refold inh: HSP90 inhibitors, primary screen, cell lysate, luminescence | Heat shock protein HSP 90 (rabbit reticulocyte lysate; luciferase refolding) | Rabbit reticulocyte lysate, luciferase refolding luminescence, 3 h | inhibition, % at 5.6 µM | hit rate 0.91% among 290,000 | AID 1789, 2009;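 active = inhibition above the screen-wide mean plus 3 SD, computed separately per campaign, cut at about 16% in these data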;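 note: 0% = DMSO wells and 100% = 60 µM geldanamycin wells; inhibitors lower the luminescence because luciferase stays unfolded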
# HSF1 inhib: HSF1 inhibitors in luciferase reporter cells, primary screen, cell-based, NIH3T3, luminescence; NIH3T3-HGL HSE-luciferase, MG132-induced, luminescence 8 h; stronger effect = lower value; activity change, negative = inhibition, % at 7.5 µM (by protocol); hit rate 0.77% among 300,000; AID 2098, 2009;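 active = more than half of replicate wells show activity change below -50%, luminescence cut by over half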;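 note: luciferase reports HSF-1 transcriptional activity via heat shock element; 0% = median of DMSO wells and -100% = zero luminescence signal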
# HSP90 confirm: HSP90 inhibitors, confirmation, cell lysate, luminescence; shares compounds with HSP90 refold inh; rabbit reticulocyte lysate, luciferase refolding luminescence, 3 h; inhibition, % at 5.9 µM; hit rate 64% among 2,300; AID 1846, 2009; in the data active = inhibition above about 18%;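 note: 0% = vehicle wells and 100% = reference inhibitor wells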
# FLuc counter: firefly luciferase inhibitors, HSP90 counter-screen, confirmation, artefact control for HSP90 inhibitor project, biochemical, luminescence, triplicate | shares compounds with HSP90 refold inh | purified native firefly luciferase | inhibition, % at 5.9 µM | hit rate 48% among 2,300 | AID 1847, 2009;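 active = inhibition above the mean inhibition of all tested sample wells plus 3 SD, cut at about 10% in these data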;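 note: 0% = DMSO with luciferase and 100% = wells lacking luciferase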
# Target sequence (P08659 whole entry, looked up): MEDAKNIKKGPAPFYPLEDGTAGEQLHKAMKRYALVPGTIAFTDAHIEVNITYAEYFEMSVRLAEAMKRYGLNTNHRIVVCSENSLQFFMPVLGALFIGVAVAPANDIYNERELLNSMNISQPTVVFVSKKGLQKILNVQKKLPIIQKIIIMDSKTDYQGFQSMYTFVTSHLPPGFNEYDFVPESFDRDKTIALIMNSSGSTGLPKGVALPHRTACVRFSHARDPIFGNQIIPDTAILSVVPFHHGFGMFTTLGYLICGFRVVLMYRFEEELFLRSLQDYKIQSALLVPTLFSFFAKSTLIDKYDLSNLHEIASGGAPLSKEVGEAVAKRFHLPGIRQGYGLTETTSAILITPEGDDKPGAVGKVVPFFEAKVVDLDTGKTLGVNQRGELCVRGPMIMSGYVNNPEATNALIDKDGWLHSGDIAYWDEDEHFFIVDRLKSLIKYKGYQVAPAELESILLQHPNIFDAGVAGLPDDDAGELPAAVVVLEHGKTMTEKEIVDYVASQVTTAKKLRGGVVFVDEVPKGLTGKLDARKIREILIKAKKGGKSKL
# Numbers without * were called inactive; nt = not tested or not shown.
SMILES,HSF1 activator,HCV core dimer,NS3 helicase inh,FID counter,HSP90 refold inh,HSF1 inhib,HSP90 confirm,FLuc counter
Clc1ccc(SCCOCCN2CCCCCC2)cc1,7,0,-12,9,6,7,nt,nt
COc1ccccc1-c1ccc(C(=O)O)o1,7,-6,4,1,46*,-9,54*,-14
CCn1nc(NC(=O)C(C)C)c2cc3ccc(C)cc3nc21,8,-6,5,-25,0,-11,nt,nt
O=C(O)c1ccc(NC2=C/C(=N/S(=O)(=O)c3ccccc3)c3ccccc3C2=O)cc1,nt,nt,11,-25,86*,nt,93*,6
N#Cc1ccc(OCC(=O)Nc2ccncc2)cc1,-3,-4,2,3,-1,0,nt,nt
Cc1ccc2[nH]c(=O)c(COC(=O)C3CCCCC3)cc2c1,-10,4,-11,-17,44*,-8,-1,-16
Cc1cc2ncc(-c3cccs3)nc2cc1C,11,nt,-4,-15,35*,2,61*,59*
COc1ccccc1C1CCN(Cc2ccc(Cl)cc2Cl)CC1,16,-4,-4,-1,17*,-5,3,-6
Cc1ccc(OCC(=O)Nc2ccc(S(=O)(=O)N3CCOCC3)cc2)c(C)c1,7,nt,-6,-30,20*,3,7,2
O=C(Cc1nc2ccccc2[nH]1)c1cccc([N+](=O)[O-])c1,10,-4,6,4,20*,-15,27*,5
COc1ccc(C(=O)Nc2oc(-c3ccccc3)c(-c3ccccc3)c2C#N)cc1OC,nt,18,-3,-11,-3,nt,nt,nt
CC(/C=C1\N=C(SCc2ccccc2Cl)SC1=O)=C\c1ccccc1,9,20,18,-4,1,-7,nt,nt
Cc1c(/C(O)=C2/C(=O)C(=O)N(CCN3CCOCC3)C2c2cccs2)cnn1-c1ccccc1 (stereo unspecified),-6,5,16,-18,45*,-1,47*,40*
O=C(CCN1C(=O)c2cccc3cccc(c23)C1=O)Nc1ccccc1,-5,-2,-1,-2,-1,2,nt,nt
CC(C)c1nc2c(s1)CCc1onc(-c3cccc([N+](=O)[O-])c3)c1-2,8,0,nt,nt,nt,16,nt,nt
COc1ccccc1N(Cc1ccccc1)S(=O)(=O)c1cccc(C(=O)Nc2ncccc2C)c1,4,-4,nt,nt,nt,-4,nt,nt
COc1cc(/C=N/Nc2ccc(C(=O)O)cc2)ccc1O,-35,-66,10,0,38*,-25,63*,54*
CC(=O)c1c(N2CCN(CCO)CC2)nc(=S)n(-c2ccccc2)c1C,-72,-6,-2,0,-1,-64*,nt,nt
Cc1ccnc(NC(=O)Nc2ccc3c(c2)OCO3)c1,38,2,-6,-1,-2,36,nt,nt
CN(C)c1ccc(-c2nnn(CC(=O)Nc3ccc4c(c3)OCCO4)n2)cc1,-12,-3,0,1,2,-17,nt,nt
Cc1cccc(NC(=S)NCc2ccccn2)c1,46,-3,7,-3,-1,33,nt,nt
Nc1ccc(-c2nc3ccc(N)cc3s2)cc1,7,-3,1,-8,54*,4,69*,61*
c1ccc(-n2cnc3cc(NCc4ccncc4)ccc32)cc1,16,2,3,-10,-2,9,nt,nt
